Bioassay records from PubChem.
SUMO HTRF inh – blocks human SUMOylation mediated by UBC9. AID 2006. P63279. 290,000 compounds, 0.36% hits. inhibition, % at 35 µM. HTRF SUMOylation assay, SAE1/SAE2 + UBC9, in vitro; in the data active = inhibition above about 50%, passing the limit was not always enough
Target sequence (P63279 whole entry, looked up): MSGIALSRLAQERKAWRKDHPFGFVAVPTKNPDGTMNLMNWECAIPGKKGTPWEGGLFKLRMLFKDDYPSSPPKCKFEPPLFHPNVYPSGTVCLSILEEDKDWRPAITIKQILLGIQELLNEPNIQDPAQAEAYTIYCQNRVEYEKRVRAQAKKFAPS
Apaf1 inhib – blocks human Apaf-1 apoptosome activity. O14727. reconstituted apoptosome caspase-3 activity, DEVD-Rh110 fluorescence. inhibition, % at 20 µM. 330,000 compounds, 0.71% hits; active = inhibition of at least 40% at 20 µM
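Medium: Hepes buffer, pH 7.5 / System: biochemical Apaf-1 apoptosome reconstitution / Measured by: Rh110 fluorescence, excitation 480 nm, emission 540 nm / Times: compound with Apaf-1, dATP, procaspase-3 30 min, then 50 min reaction, room temperature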
PAD4 inh – blocks human protein arginine deiminase 4. inhibition, % at 6.36 µM. 330,000 compounds, 0.41% hits. recombinant PAD4, RCA probe fluorescence polarization. Q9UM07;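 active = percent inhibition above a cutoff equal to the mean of all tested compounds plus 3 SD, cut at about 15% in these data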
GASC-1 inh – human JMJD2C demethylase inhibition. GST-JMJD2C(1-420) H3K9me3 demethylation, DELFIA europium. inhibition, % at 2.35 µM. 330,000 compounds, 0.069% hits. AID 2099;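 active = more than half of a compound's replicate wells show inhibition beyond 50%, single wells judged on their own value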;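 also: signal counts dimethyl H3K9 product captured on neutravidin plate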
GSTO1 counter – counter-screen for RBBP9 inhibitors: inhibitors of human GSTO1. P78417. recombinant GSTO1, activity-based probe fluorescence polarization. inhibition, % at 5.96 µM. 300,000 compounds, 1.1% hits. AID 1974;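 active = inhibition above the campaign mean inhibition plus 3 SD, cut at about 35% in these data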
Target sequence (P78417 whole entry, looked up): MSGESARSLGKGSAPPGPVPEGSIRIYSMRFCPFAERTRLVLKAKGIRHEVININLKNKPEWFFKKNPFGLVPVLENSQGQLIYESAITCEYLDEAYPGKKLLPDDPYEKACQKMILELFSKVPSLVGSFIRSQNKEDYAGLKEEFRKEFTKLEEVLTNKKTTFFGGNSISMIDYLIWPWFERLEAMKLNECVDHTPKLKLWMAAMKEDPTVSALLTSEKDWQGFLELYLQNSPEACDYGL
TDP2 inh – blocks human TDP2 phosphodiesterase activity | O95551 | recombinant TDP2, T5PNP hydrolysis, p-nitrophenol absorbance 415 nm | inhibition, % at 12.8 µM | 370,000 compounds, 0.34% hits | AID 720702;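 active = inhibition above the mean of all tested compounds plus 3 SD, set per campaign, cut at about 25% in these data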
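System – recombinant human TDP2 · Quantity – TDP2 enzyme at 120 nM final · Doses – single concentration, 12.8 µM nominal, with 1% DMSO · Incubation – 2 h at 37 °C · Measured by – epi absorbance of p-nitrophenol freed from T5PNP by hydrolysis · Read-out – % inhibition relative to enzyme-containing and enzyme-free wells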
TDP2 inh conf – human TDP2 inhibition, confirmation. AID 743263. shares compounds with TDP2 inh. 1,100 compounds, 22% hits. recombinant human TDP2, absorbance read-out. inhibition, % at 12.8 µM; in the data active = inhibition above about 25%
A number is an active result; n = inactive; u = inconclusive; x = no result given. Only some compounds are listed: those with a hit (about 1.6% of all), similar ones and a draw of the others.

SMILES | SUMO HTRF inh | Apaf1 inhib | PAD4 inh | GASC-1 inh | GSTO1 counter | TDP2 inh | TDP2 inh conf
COC(=O)CCC(=O)OC1(C)C(=O)C=C2C=C(C3CC3)N(C(CO)CO)C=C2C1=O (stereo not drawn) | n | n | n | n | n | 29.9 | n
CC1=NN(c2ccc(C(=O)O)cc2)C(=O)CC1 | n | n | n | n | n | n | x
O=C(CCC1CCCCC1)NCCN1C2=NC[C@H](Cc3ccccc3)N2C[C@H]1Cc1ccc(O)cc1 | n | n | n | n | n | n | x
Cc1cc(C)cc(C(=O)OCCN(C)C2CN(Cc3cn(Cc4ccccc4C(F)(F)F)nn3)S(=O)(=O)C2)c1 (stereo not drawn) | x | x | x | x | x | n | x
CCCCCNC(=O)C(C1CC1)n1c(=O)c(-c2ccco2)nc2ccccc21 (stereo not drawn) | x | x | x | x | x | 53.9 | n
O=C(Cn1ncc2c1-c1ccccc1OC2)N1CCN(Cc2ccccc2)CC1 | n | n | n | n | n | 28.5 | n
CCN(CC)S(=O)(=O)c1cccc(C(=O)OCC(=O)Nc2ccccc2OC(F)F)c1 | n | n | n | n | n | 64 | n
Cc1cc(C)c(C#N)c(SCC(=O)N(CCC#N)c2ccc3c(c2)OCCO3)n1 | x | n | x | x | x | 25 | n
COC(=O)[C@H]1C[C@@]2(n3ccc4ccccc43)c3ccccc3N[C@H]2N1 | x | x | x | x | x | n | x
COC(=O)c1cc(NC(=O)NC2CCCCN(Cc3cccc(Cl)c3)C2=O)cc(C(=O)OC)c1 (stereo not drawn) | x | x | x | x | x | n | x
CC1=NN(CCC#N)C(=O)/C1=C/c1ccc(N(C)C)cc1 | n | n | n | n | n | 42 | n
CC[C@H](C)[C@H](NC(N)=O)C(=O)NCCc1ccc(OC)c(OC)c1 | n | n | n | n | n | 24.7 | n
O=C(C1CCN(c2ncnc3c2sc2cccc(F)c23)CC1)N1CCN(C(=O)C2CCCO2)CC1 (stereo not drawn) | x | x | x | x | x | n | x
O=S1(=O)c2ccc(N3CCN(Cc4ccccc4F)CC3)cc2Oc2ccccc2CN1Cc1cn(Cc2ccccc2C(F)(F)F)nn1 | x | x | x | x | x | n | x
CCOC(=O)c1ccccc1NC(=S)N1CCC(N2CCCCC2)CC1 | n | n | n | n | n | 33.6 | n
CCN(CCO)c1ccc(N=Nc2cc(C)[nH]n2)cc1 | n | n | n | n | n | n | x
COc1ccc(-c2c(Cc3ccccc3)nc(NC(=O)c3ccccc3F)n2C)cc1 | x | x | x | x | x | n | x
CCC(CO)Oc1cc(NC(=O)c2ccc(N)cc2)c2ncn(C(C)C)c2c1 (stereo not drawn) | x | n | n | n | x | 37 | 34
Cc1nc2ccccc2c(=O)n1/N=C/c1cc(Br)ccc1O | n | n | n | n | n | n | x
COc1ccc2oc(-c3ccco3)cc(=O)c2c1 | n | n | n | n | n | n | x
CN(C)c1ccc(C=c2c3ccccc3n3c2cc(-c2ccccc2)[n+]3C)cc1 | x | x | x | x | x | 30 | n
C=CC[C@@H]1NN2C(=O)[C@@H](CCCC)[C@@H]3c4cc5ccccc5cc4C=NN3[C@@H]2c2cc3ccccc3cc21 | x | x | x | x | x | n | x
CCOc1ccc(S(=O)(=O)Nc2cc(SCC(=O)O)c(O)c3ccccc23)cc1 | 75 | x | x | u | x | 66 | 55
O=C(OC12CCCN(C1)/C(=C/c1ccccc1)C2)C1CCCC1 (stereo not drawn) | x | x | x | x | x | n | x
COc1ccc(NC(=O)c2cc3c(C)nn(-c4ccccc4)c3s2)cc1 | x | x | x | x | x | n | x
SMILES | SUMO HTRF inh | Apaf1 inhib | PAD4 inh | GASC-1 inh | GSTO1 counter | TDP2 inh | TDP2 inh conf
O=C(Nc1c(-c2ccccc2)[nH][nH]c1=O)c1ccc(Br)cc1 | x | x | x | x | x | 33 | n
c1ccc(Cn2c(SCC3CCCCC3)nnc2-c2cccnc2)cc1 | x | x | x | x | x | n | x
O=C(O)c1ccccc1-c1c2cc(I)c(=O)c(I)c-2oc2c(I)c(O)c(I)cc12 | x | n | n | x | n | 28.4 | 40.4
CCN(CC)S(=O)(=O)c1ccc(N=NC2=C(O)CC(C)(C)CC2=O)cc1 | n | n | n | n | n | n | x
O=C(NC(=S)Nc1ccccc1N1CCCC1)c1ccco1 | n | n | n | n | n | 38.1 | 29.4
COc1cc(-c2[nH]nc3c2C(c2ccco2)C(C#N)=C(N)O3)cc(OC)c1OC (stereo not drawn) | n | n | n | n | n | 42.5 | n
CCCN1CCN(C(=O)c2oc3c(Cl)cccc3c2C)CC1 | n | n | n | n | n | n | x
CCCc1nnc(NC(=O)CCC(=O)N2CCCCC2)s1 | n | n | n | n | n | 26.2 | n
NS(=O)(=O)c1ccc(CCNCC(=O)NCc2ccccc2Cl)cc1 | n | n | n | n | n | 27 | n
CCc1ccc(-c2cc(C)no2)cc1S(=O)(=O)NCCCN1CCN(c2ccccc2)CC1 | n | n | n | n | n | n | x
COc1cc(C2C(C#N)=C(N)Oc3n[nH]c(-c4cccs4)c32)cc(OC)c1O (stereo not drawn) | n | n | n | n | 35.5 | 37.1 | n
Cc1ccccc1NC(=O)Cn1nnc(-c2ccncc2)n1 | x | x | x | x | x | n | x
O=C(Nc1c(-c2ccccc2)[nH][nH]c1=O)c1cccs1 | x | x | x | x | x | 42 | n
CCCCOC(=O)/C=C\C(=O)NC(N)=O | n | n | n | n | n | 25.6 | n
N#CCC[C@H]1CC[C@]2(CCCN(C(=O)C3CCCCC3)C2)O1 | x | x | x | x | x | n | x
CC(=O)NC(Cc1ccc(F)cc1)C(=O)NC1CCN(C(=O)Nc2ccc(F)cc2)CC1 (stereo not drawn) | n | n | n | n | n | 25.2 | n
Cc1ccc(C(=O)NNC(=S)NC(=O)c2ccco2)cc1 | n | n | n | n | n | n | x
CN1C(=O)NC(c2ccccc2[N+](=O)[O-])C2=C1CC(C)(C)CC2=O (stereo not drawn) | n | n | n | n | n | 31 | n
COc1ccc2nc(NC(=O)CSc3ccccc3)sc2c1 | n | n | n | n | n | 25.7 | n
C(=N\Nc1nncn1/N=C/c1ccco1)/c1ccco1 | n | n | n | n | n | 55.1 | n
COCc1cc(C)nc(SCC(=O)Nc2ccc3[nH]c(=O)[nH]c3c2)c1C#N | n | n | n | n | n | n | x
CCOc1ccc(-n2c(SCC(=O)Nc3ccccc3-c3ccccc3)nnc2-c2ccncc2)cc1 | x | x | x | x | x | n | x
Cc1cc(Nc2ccc(F)cc2)c2ccccc2n1 | x | x | x | x | x | n | x
